The list is not random: actives were taken first. Their share in the collection is about 1.1%.
PMI act satM6P = human PMI activators, high substrate, primary screen, biochemical, fluorescence intensity, near-saturating mannose 6-phosphate | activation factor at 20 µM | Mannose-6-phosphate isomerase (Homo sapiens), P34949 | actives 0.34% (n = 190,000) | coupled PMI enzyme assay, resazurin fluorescence, 20 min; active compounds read high; 1 = untreated enzyme, 0 = substrate-free blank | AID 1216, 2008;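 active means activation factor of 2 or more at 20 µM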
Target sequence (P34949 whole entry, looked up): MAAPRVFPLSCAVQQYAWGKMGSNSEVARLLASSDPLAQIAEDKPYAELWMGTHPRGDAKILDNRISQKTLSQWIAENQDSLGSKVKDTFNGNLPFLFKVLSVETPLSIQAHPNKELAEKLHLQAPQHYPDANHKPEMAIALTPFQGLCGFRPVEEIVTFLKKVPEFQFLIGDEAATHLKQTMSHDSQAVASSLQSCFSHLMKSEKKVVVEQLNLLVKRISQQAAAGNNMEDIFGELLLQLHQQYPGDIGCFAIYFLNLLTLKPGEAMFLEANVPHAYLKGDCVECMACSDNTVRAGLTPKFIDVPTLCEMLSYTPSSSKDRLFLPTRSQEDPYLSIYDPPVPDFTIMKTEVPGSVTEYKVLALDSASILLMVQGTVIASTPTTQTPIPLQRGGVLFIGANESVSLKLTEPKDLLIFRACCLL
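test system = human PMI in coupled enzyme assay | medium = HEPES-buffered pH 7.4 with magnesium and detergent | also added = 1.0 mM mannose-6-phosphate substrate with 0.22 mM NADP+ | compound = 20 µM single dose | times = 20 min incubation at room temperature | measured by = resorufin fluorescence (Ex 544/Em 590 nm) from resazurin via diaphorase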
Diaphorase act = compounds boosting diaphorase resazurin reduction – biochemical, uHTS, resorufin fluorescence, counter-screen for diaphorase-coupled primary assays, primary screen | activation factor at 20 µM | actives 0.005% (n = 190,000) | Diaphorase/resazurin coupled assay, 16 min; active compounds read high; 1 = vehicle wells, 0 = NADH-free wells;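 active means diaphorase activity raised at least twofold by the compound at 20 µM; inactive means activation factor below 2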
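Measured by – red resorufin fluorescence at 544/590 nm excitation/emission · Test system – Clostridium kluyveri diaphorase, purified enzyme · Incubation – reaction time 16 min, room temperature · Buffer or medium – 50 mM HEPES pH 7.4 with 4.542 mM MgCl2, 0.005% Tween 20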
DTT redox prof = compounds producing H2O2 with reducing agent – biochemical, NIH compound library profiling, artefact control for MLSCN library redox annotation, primary screen. activation, % at 10 µM. actives 0.03% (n = 200,000). DTT-dependent redox cycling H2O2, phenol red/HRP absorbance; 100% = 100 µM peroxide control, 0% = buffer. AID 878, 2007;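 active means activation of at least 50% relative to the plate's high and low controls in the primary single-dose screen; inactive means activation below 50%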;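 further: compound incubated with DTT at 0.8 mM final as the reducing agent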
PMI activator = activators of human PMI, primary screen, biochemical, fluorescence intensity, near-Km mannose 6-phosphate. actives 0.005% (n = 190,000). purified human PMI, coupled resazurin fluorescence, 20 min; active compounds read high; 1 = vehicle control, 0 substrate-free wells. activation factor at 20 µM. Mannose-6-phosphate isomerase (Homo sapiens), P34949;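 active means activation factor of 2 or more at 20 µM, relative to plate controls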
Diaphorase inh = diaphorase inhibitors and chemical oxidizers, primary screen, counter-screen for diaphorase-coupled primary assays, biochemical, uHTS, resorufin fluorescence; diaphorase resazurin-to-resorufin fluorescence, NADH, 16 min; bacterial (C. kluyveri) enzyme, not human; inhibition, % at 20 µM; actives 0.69% (n = 190,000); AID 1217, 2008;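 active means primary screen inhibition at 20 µM above a set limit, cut at about 50% in these data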;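 further: plate controls were DMSO with full reaction for no effect and wells lacking NADH for full effect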
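Detection: fluorescence of resorufin formed from resazurin, Ex 544/Em 590 nm; test system: Clostridium kluyveri diaphorase enzyme; amount: 0.14 U/mL diaphorase, enzyme working solution; times: 16-min room-temperature incubation before reading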
G6PDH CS = L. mesenteroides G6PDH inhibitors, counter-screen for G6PDH-coupled screening assays, biochemical, Leuconostoc mesenteroides enzyme; glucose-6-phosphate dehydrogenase [Leuconostoc mesenteroides]; Purified L. mesenteroides G6PDH, diaphorase/resazurin coupled fluorescence, 45 min; inhibition, % at 5 µM; actives 0.12% (n = 200,000); AID 1020, 2008; in the data active means inhibition above about 50%
An asterisk follows results filed as active; · = no result shown.

SMILES	PMI act satM6P	Diaphorase act	DTT redox prof	PMI activator	Diaphorase inh	G6PDH CS
O=C1c2cccc(O)c2C(=O)c2c(O)cccc21	0.8	0.7	4	1.2	26	17
CN(C)c1ccc(C(=S)N2CCOCC2)cc1Br	2.6*	0.9	2	1.9	10	6
CN(C)c1ccc(/C=N/Nc2ccc(-n3ccnc3)nn2)cc1	2.2*	1	-2	1.7	3	-2
Oc1ccc(C=Nc2ccc3ncccc3c2)c(O)c1	0.3	0.3	-1	0.3	68*	56*
Nc1ccccc1NC1CCCCC1	0.3	0.2	-1	0.4	82*	10
COc1ccc(C2NC(c3ccc(OC)cc3OC)C(C)C(=O)C2C)c(OC)c1 (stereo unspecified)	0.9	0.8	-2	1	18	5
CC1=C(CC(=O)c2ccccc2)C(=O)c2ccccc2C1=O	1.1	0.8	2	1.2	19	56*
CNCc1ccccc1Sc1ccc(O)c(O)c1	0.3	0.4	46	0.3	63*	50*
CCOC(=O)c1cc(-c2ccc(/C=C3/C(=O)NC(=O)C(C#N)=C3C)o2)ccc1Cl	0.8	0.6	2	1	40	29
C=CCOc1ccc(CNc2ccc3[nH]c(=O)[nH]c3c2)cc1OC	0.2	0.1	-2	0.2	94*	9
CCN(CC)C(=S)Nc1ccc2nc3n(c(=O)c2c1)CCCCC3	1	0.9	1	1	11	2
CC1(CCc2ccccc2)NC(=S)N(c2ccc(Cl)cc2)N1 (stereo unspecified)	2.7*	0.9	0	1.7	8	17
CC(=O)Nc1ccc(NC(=O)CSc2ccc(-c3ccco3)nn2)cc1	0.7	0.4	1	0.8	59*	1
c1cc2c3c(cccc3c1)C(N1CCCCCC1)=N2	0.9	0.9	0	0.8	10	-1
COc1ccc2c(c1)-c1nc(N)sc1CC2	0.2	0.4	0	0.3	60*	43
CCOC(=O)C1(CCc2ccccc2)CCN(C(=O)CN2C(=O)CSC2=O)CC1	1.1	1	0	1.1	0	7
CCOc1cc(N2CCOCC2)c(OCC)cc1NC(=S)NCCCOC	0.4	0.7	-1	0.6	35	6
CCOC(=O)c1c(C)c(C(=O)O)n(C)c1C	0.9	0.9	3	1	12	4
Cc1ccc(S(=O)(=O)N2CCOCC(=O)NCCOCCNC(=O)COCC2)cc1	1	0.9	-2	1.1	8	-1
CC(C)CC1(C)NC(=O)N(CC(=O)Nc2cccc(S(=O)(=O)N(C)c3ccccc3)c2)C1=O (stereo unspecified)	0.9	0.8	-1	0.8	19	2
COc1ccc(-c2cc(=O)c3c(O)c(OC)c(O)cc3o2)cc1	1.1	0.9	0	1	6	15
O=C(O)c1cc(Br)ccc1NN=C1CCCCC1	2.9*	1	0	1.8	2	15
O=C(CNc1cc(S(=O)(=O)N2CCCC2)ccc1OCC(F)(F)F)Nc1cccc(C(F)(F)F)c1	0.9	0.7	0	0.8	30	-18
COc1cc2c(cc1OC)C1=C(C#N)CC/C(=N\S(=O)(=O)c3cccc(Cl)c3)N1CC2	0.9	0.4	2	0.9	61*	0
CCN(CC)N=Nc1[nH]nc2nc(C)cc(C)c12	2*	0.9	-5	1.4	11	-4
O=C(N/N=C/c1ccc(O)c([N+](=O)[O-])c1)C1CC1(c1ccccc1)c1ccccc1 (stereo unspecified)	0.8	0.3	0	0.8	72*	13
Nc1c(C(=O)O)ccc2c1C(=O)c1ccccc1C2=O	0.8	0.8	1	1	17	0
